Consider nine compounds from ChEMBL document CHEMBL5260806, “Hydrogen peroxide activated quinone methide precursors with enhanced DNA cross-linking capability and cytotoxicity towards cancer cells” (Eur J Med Chem, 2017).

Series [1] concerns DNA. Briefly: Induction of [32P]-labeled 49-mer oligonucleotide duplex DNA 25 (unknown origin) interstrand cross-linking at 2 mM for 24 hrs without H2O2 by PAGE. In kind it is functional.
The subject of series [2] is DNA. In words: Induction of [32P]-labeled 49-mer oligonucleotide duplex DNA 25 (unknown origin) interstrand cross-linking at 2 mM for 48 hrs in presence of 2mM H2O2 by PAGE. The class given is functional.
In series [3] the test system is DNA. In words: Induction of [32P]-labeled 49-mer oligonucleotide duplex DNA 25 (unknown origin) interstrand cross-linking assessed as increase in cross linking with increase of pH from 2 to 9 at 2 mM for 24 hrs in presence of H2O2 by PAGE analysis. In kind it is functional.
A further series concerns UO-31. In words: Anticancer activity against human UO-31 cells assessed inhibition of cell growth after 48 hrs by CellTiter-Glo luminescent assay. In kind it is functional, cell-based. Conditions: UO-31, 48 h. In outline:
(§1)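 Renal lines grown in RPMI 1640 with 5% FBS and 2 mM L-glutamine, seeded into 384-well plates at 5,000–10,000 cells/well, held 2–3 h at 37 °C, 5% CO2. DMSO stocks (20 mM) serially halved ten times and added at 1:100. Cells exposed 48 h at 37 °C; CellTiter-Glo added, 10 min at room temperature, luminescence read.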
A general note: Cellular ATP, detected with luciferase, serves as a proxy for viable cell number.

The nature of series [4]: Anticancer activity against human CLL cells assessed as reduction in cell viability incubated for 24 hrs by Annexin/PI staining based fluorescence assay. In kind it is functional. Put shortly:
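CLL lymphocytes were taken from patients' peripheral blood (n=3) by Ficoll-Hypaque, suspended in 10% autologous plasma in RPMI, and exposed to 1, 5, 10, 20, 50 and 100 µM. Viability was measured by annexin V/propidium iodide binding. IC50 comes from one representative patient.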

The test system of a further series is TK-10. In words: Anticancer activity against human TK-10 cells assessed inhibition of cell growth after 48 hrs by CellTiter-Glo luminescent assay. The class given is functional, cell-based. Conditions: TK-10, 48 h. In outline: as §1
The subject of another series is 786-0. In words: Anticancer activity against human 786-0 cells assessed inhibition of cell growth after 48 hrs by CellTiter-Glo luminescent assay. The class given is functional, cell-based. Conditions: 786-0, 48 h. In outline: (§2)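 Renal lines grown in RPMI 1640 with 5% FBS and 2 mM L-glutamine, plated at 5,000–10,000 cells/well in 384-well plates and held 2–3 h at 37 °C, 5% CO2. Compounds were made as 20 mM DMSO stocks, given as ten 2-fold serial dilutions diluted 1:100 into cells, and incubated 48 h. Read-out was CellTiter-Glo luminescence after 10 min at room temperature.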

The subject of the next series is ACHN. In words: Anticancer activity against human ACHN cells assessed inhibition of cell growth after 48 hrs by CellTiter-Glo luminescent assay. The class given is functional, cell-based. In outline:
as §2

The subject of another series is A498. Briefly: Anticancer activity against human A498 cells assessed inhibition of cell growth after 48 hrs by CellTiter-Glo luminescent assay. In kind it is functional, cell-based. The note with it: A498, 48 h. In outline: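 Human tumour cells kept in RPMI 1640 with 5% FBS and 2 mM L-glutamine, seeded at 5,000–10,000 cells/well and left 2–3 h at 37°C, 5% CO2. Drugs taken from 20 mM DMSO stocks, serially halved ten times in DMSO, then added at 1:100 dilution. Cells exposed for 48 h at 37°C. Viability read by CellTiter-Glo luminescence after 10 min at room temperature.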

The test system of the next series is SN12C. In words: Anticancer activity against human SN12C cells assessed inhibition of cell growth after 48 hrs by CellTiter-Glo luminescent assay. The class given is functional, cell-based. Put shortly:
as §1

A further series has as its system MDA-MB-468. In words: Anticancer activity against human MDA-MB-468 cells assessed inhibition of cell growth after 48 hrs by CellTiter-Glo luminescent assay. In kind it is functional, cell-based. Conditions: MDA-MB-468, 48 h. In outline:
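Cells grown in RPMI 1640 with 5% fetal bovine serum and 2 mM L-glutamine, seeded at 5,000–10,000 cells/well in 384-well plates, preincubated 2–3 h at 37°C, 5% CO2. DMSO stocks (20 mM) serially diluted 2-fold ten times, then added at 1:100. Exposure 48 h at 37°C. Viability read by CellTiter-Glo luminescence after 10 min at room temperature; IC50 derived.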

Series [5] deals with DNA. Briefly: Potentiation of H2O2 induced [32P]-labeled 49-mer oligonucleotide duplex DNA 25 (unknown origin) interstrand cross-linking at pH 8 in phosphate buffer solution assessed as rate constant and measured for 24 hrs by PAGE analysis. The class given is functional.
Another series relates to CAKI-1. In words: Anticancer activity against human CAKI-1 cells assessed inhibition of cell growth after 48 hrs by CellTiter-Glo luminescent assay. The class given is functional, cell-based. The note with it: CAKI-1, 48 h. In outline:
as §2

Series [6] relates to CLL cell. In words: Induction of DNA damage in chronic lymphocytic leukemia patient lymphocytes assessed as gamma-H2Ax phosphorylation at Ser139 residue at 10 uM after 24 hrs by FITC-staining based flow cytometry. The class given is functional. Conditions: Homo sapiens. Put shortly:
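Patient CLL lymphocytes, Ficoll-hypaque isolated, in RPMI with 10% autologous plasma, untreated or exposed to 10 µM for 24 h. Cells washed in PBS, fixed in ice-cold 70% ethanol and held at −20 °C. Then permeabilised, stained with FITC anti-H2AX Ser139 antibody and read by flow cytometry.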
A general note: A flow cytometer gives signals particle by particle.

A short description of series [7]: Toxicity in healthy human lymphocytes assessed as reduction in cell viability at 10 uM after 24 hrs by Annexin/PI staining based fluorescence assay. Conditions: lymphocyte. In outline: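 Normal donor lymphocytes (n=2) isolated from peripheral blood by Ficoll-hypaque, in RPMI with 10% autologous plasma. Exposed to 10 µM for 24 h; % viable cells by annexin/PI binding.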

Series [8] deals with CLL cell. Briefly: Induction of DNA damage in chronic lymphocytic leukemia patient lymphocytes assessed as apoptosis rate at 10 uM after 24 hrs by annexin/PI staining based flow cytometry. The class given is functional. Conditions: Homo sapiens.

The source made the active and inactive calls. The calls are words filed in the database; no cut-off is given here.

With `COc1cc(COC(C)=O)c(B2OC(C)(C)C(C)(C)O2)c(COC(C)=O)c1`, the Activity in the series with DNA [1] turned out to be 0%; with DNA [2] it was 26%.
As to `COc1c(CBr)c(B2OC(C)(C)C(C)(C)O2)c(CBr)c(OC)c1OC`, the Activity in the series with DNA [1] and with DNA [2] was 0% in each case. For the same compound, the result in the series with DNA [3] was inactive.
In general, IC50 refers to the midpoint of a concentration-inhibition curve. As to `N[C@@H](Cc1ccc(N(CCCl)CCCl)cc1)C(=O)O` [MELPHALAN], the half-inhibitory concentration (IC50) with UO-31 turned out to be 42.9 µM; in [4], 76.9 µM; in the series with TK-10, 54.5 µM; with 786-0 it was 19.2 µM; with ACHN it was 52.1 µM; in the series on A498 it was 135 µM. Further, half-maximal inhibition in the series on SN12C (IC50) was put at 71 µM.
On to `CC(=O)OCc1cccc(COC(C)=O)c1B1OC(C)(C)C(C)(C)O1`, for which the figures for the Activity with DNA [1] and with DNA [2] were 0% and 20%, respectively.
In the case of `COc1cc(OC)c(CBr)c(B2OC(C)(C)C(C)(C)O2)c1CBr`, the Activity with DNA [2] worked out at 20%.
With `CC(=O)OCc1cc(O)cc(COC(C)=O)c1B1OC(C)(C)C(C)(C)O1`, the Activity in the series on DNA [1] was 0%; with DNA [2], 32%.
Regarding `CC1(C)OB(c2c(CBr)cc(O)cc2CBr)OC1(C)C`, the IC50 was 19.5 µM in the series on UO-31; 11 µM in the series on MDA-MB-468; 20.8 µM in series [4]; 35.4 µM with TK-10; 27.8 µM in the series on 786-0; 35.7 µM in the series with ACHN. Also, the concentration for half-maximal inhibition (IC50) amounted to 38.3 µM in the series with CAKI-1 and 24.4 µM with SN12C. Besides, the Ka in the series on DNA [5] stood at 0.000201 s⁻¹. The outcome in the series with CLL cell [6] and with CLL cell [8] was Active. For the same compound, the Activity with DNA [1] is 0%; in series [7], “Non-Toxic”; in the series on DNA [2], 50%.
As for `CC1(C)OB(c2c(CBr)cccc2CBr)OC1(C)C`, the IC50 in the series on UO-31 was determined as 25.3 µM; in the series with MDA-MB-468, 12 µM; in series [4], 48.3 µM; in the series with TK-10, 21.4 µM; in the series with 786-0, 20.3 µM; in the series on ACHN, 26.9 µM. Also, the IC50 in the series on A498 was determined as 33.3 µM; with SN12C, 27 µM. Besides, in the series on DNA [5], the Ka came out at 8.8e-05 s⁻¹. The outcome with CLL cell [6] and with CLL cell [8] was Active. Besides, the Activity with DNA [1] was 0%; in series [7] it was “Non-Toxic”; in the series with DNA [2], 22%.
`O=C(O)CCCc1ccc(N(CCCl)CCCl)cc1` [CHLORAMBUCIL]: the IC50 in the series with UO-31 turned out to be 40.7 µM; in [4], 98 µM; with 786-0, 55.5 µM; in the series with ACHN, 133 µM; in the series with A498 it was 280 µM; in the series with SN12C, 135 µM.
